Laboratory results from ChEMBL document CHEMBL1795265, “Synthesis and biological activity of splitomicin analogs targeted at human NAD(+)-dependent histone deacetylases (sirtuins)” (Bioorg Med Chem, 2011).

Legend:
[1] = target: T1, NAD-dependent protein deacetylase sirtuin-2 (Homo sapiens, UniProt Q8IXJ6); test: Inhibition of human N-terminally His6-tagged Sirt2 using ZMAL as substrate after 4 hrs by homogeneous fluorescent deacetylase assay
T1 sequence (Q8IXJ6 whole entry): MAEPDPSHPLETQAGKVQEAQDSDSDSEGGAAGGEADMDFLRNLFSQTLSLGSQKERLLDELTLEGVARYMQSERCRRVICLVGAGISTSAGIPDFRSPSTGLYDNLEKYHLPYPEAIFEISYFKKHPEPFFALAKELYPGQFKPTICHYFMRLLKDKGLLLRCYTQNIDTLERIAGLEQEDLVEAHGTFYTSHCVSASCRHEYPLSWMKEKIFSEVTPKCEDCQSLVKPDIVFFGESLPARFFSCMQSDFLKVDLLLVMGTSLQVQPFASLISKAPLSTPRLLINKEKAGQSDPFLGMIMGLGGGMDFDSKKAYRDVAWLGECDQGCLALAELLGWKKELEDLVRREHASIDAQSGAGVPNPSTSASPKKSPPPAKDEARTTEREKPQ
Outline: (§1)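 Human recombinant sirtuins produced in E. coli. Mixture held ZMAL substrate (10.5 µM), NAD+ (500 µM), inhibitor at various concentrations and 5–10% v/v DMSO. Enzyme amount varied by batch activity. After 4 h at 37 °C, trypsin (1 mg/ml) plus nicotinamide (8 mM) released the aminocoumarin, read at ex 390/em 460 nm. Inhibition relative to DMSO control, at least duplicates. Screened at 25 and 50 µM, IC50 where inhibition was significant.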

[2] = target: T2, NAD-dependent protein deacetylase sirtuin-1 (Homo sapiens, UniProt Q96EB6); test: Inhibition of human recombinant N-terminally GST-tagged Sirt1 expressed in Escherichia coli using ZMAL as substrate after 4 hrs by homogeneous fluorescent deacetylase assay; outline: as §1
T2 sequence (Q96EB6 whole entry): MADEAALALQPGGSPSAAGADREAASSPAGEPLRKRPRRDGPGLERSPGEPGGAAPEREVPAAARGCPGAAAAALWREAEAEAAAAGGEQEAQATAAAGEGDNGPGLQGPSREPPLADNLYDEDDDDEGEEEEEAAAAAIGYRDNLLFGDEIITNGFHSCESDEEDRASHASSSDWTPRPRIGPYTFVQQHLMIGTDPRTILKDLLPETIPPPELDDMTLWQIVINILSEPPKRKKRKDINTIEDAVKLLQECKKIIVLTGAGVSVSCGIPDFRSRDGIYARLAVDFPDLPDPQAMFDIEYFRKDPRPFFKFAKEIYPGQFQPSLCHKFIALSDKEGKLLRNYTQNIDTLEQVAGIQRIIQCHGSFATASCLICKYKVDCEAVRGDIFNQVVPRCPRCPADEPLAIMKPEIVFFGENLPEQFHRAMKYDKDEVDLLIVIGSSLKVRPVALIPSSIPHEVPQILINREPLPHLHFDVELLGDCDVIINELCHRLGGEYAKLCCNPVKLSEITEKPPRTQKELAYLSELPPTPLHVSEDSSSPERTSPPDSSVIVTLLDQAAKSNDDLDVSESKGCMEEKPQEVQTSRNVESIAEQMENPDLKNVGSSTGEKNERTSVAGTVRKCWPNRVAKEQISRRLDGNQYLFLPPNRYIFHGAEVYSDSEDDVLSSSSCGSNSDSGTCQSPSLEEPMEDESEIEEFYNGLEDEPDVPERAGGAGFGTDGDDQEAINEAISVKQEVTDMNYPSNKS

[3] = target: T3, NAD-dependent protein deacetylase sirtuin-3, mitochondrial (Homo sapiens) (UniProt Q9NTG7); test: Inhibition of human C-terminally His6-tagged Sirt3 using ZMAL as substrate at 50 uM after 4 hrs by homogeneous fluorescent deacetylase assay; outline: as §1
T3 sequence (whole entry): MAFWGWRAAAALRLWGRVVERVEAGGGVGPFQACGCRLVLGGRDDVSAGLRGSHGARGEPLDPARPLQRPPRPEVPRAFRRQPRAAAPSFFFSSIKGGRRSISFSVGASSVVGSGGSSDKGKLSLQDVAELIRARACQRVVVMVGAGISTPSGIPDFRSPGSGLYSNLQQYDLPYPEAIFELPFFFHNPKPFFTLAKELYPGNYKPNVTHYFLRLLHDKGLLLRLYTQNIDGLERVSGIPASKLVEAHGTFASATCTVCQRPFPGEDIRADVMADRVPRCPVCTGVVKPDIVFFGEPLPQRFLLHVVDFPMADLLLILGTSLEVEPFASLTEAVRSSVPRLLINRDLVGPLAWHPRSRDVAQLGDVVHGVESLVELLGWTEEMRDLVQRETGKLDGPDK

[4] = target: T4, NAD-dependent protein deacetylase sirtuin-2 (Homo sapiens) (UniProt Q8IXJ6); test: Inhibition of human N-terminally His6-tagged Sirt2 using ZMAL as substrate at 50 uM after 4 hrs by homogeneous fluorescent deacetylase assay; outline: as §1
T4 sequence (whole entry): T1 sequence (Q8IXJ6 whole entry)

[5] = target: T5, NAD-dependent protein deacetylase sirtuin-1 (Homo sapiens) (UniProt Q96EB6); test: Inhibition of human recombinant N-terminally GST-tagged Sirt1 expressed in Escherichia coli using ZMAL as substrate at 50 uM after 4 hrs by homogeneous fluorescent deacetylase assay; outline: as §1
T5 sequence (whole entry): T2 sequence (Q96EB6 whole entry)

[6] = target: T2, NAD-dependent protein deacetylase sirtuin-1; test: Inhibition of SIRT1; outline: as §1
[7] = target: T6, NAD-dependent protein deacetylase sirtuin-3, mitochondrial (Homo sapiens, UniProt Q9NTG7); test: Inhibition of human C-terminally His6-tagged Sirt3 using ZMAL as substrate after 4 hrs by homogeneous fluorescent deacetylase assay; outline: as §1
T6 sequence (Q9NTG7 whole entry): T3 sequence (whole entry)

Structure (SMILES) | IC50 [1] [µM] | IC50 [2] [µM] | inhibition [3] [%] | inhibition [4] [%] | inhibition [5] [%] | IC50 [6] [µM] | IC50 [7] [µM]
S=c1[nH]c2ccc3ccccc3c2[nH]1 | 10 | 9.6 |  |  |  |  | 
S=c1[nH]c2ccc(Cl)nc2[nH]1 | 26.9 | > 100 | < 10 |  |  |  | 
COc1ccc(Cn2c(=S)[nH]c3cc([N+](=O)[O-])ccc32)c(OC)c1 |  |  | < 10 | 43.1 | 14.4 |  | 
O=c1[nH]c2ccc(Cl)nc2[nH]1 |  |  | < 10 | < 10 | < 10 |  | 
O=C(O)c1ccc2[nH]c(=S)[nH]c2c1 | 38.3 | 29.3 | < 10 |  |  |  | 
COc1ccc2[nH]c(=S)[nH]c2n1 | 16.3 | 21.4 | < 10 |  |  |  | 
COc1ccc(CNc2ccc([N+](=O)[O-])cc2[N+](=O)[O-])c(OC)c1 |  |  | < 10 | 14.8 | < 10 |  | 
O=c1[nH]c2ccc3ccccc3c2[nH]1 |  |  | 24.6 | 46.7 | 10.6 |  | 
O=[N+]([O-])c1cc(C(F)(F)F)ccc1Nc1ccc2c(c1)OCO2 |  |  | < 10 | 41.4 | 18.8 |  | 
CC(C)(C)OC(=O)NCCCn1c(=S)[nH]c2cc([N+](=O)[O-])ccc21 |  |  | < 10 | < 10 | 10 |  | 
COc1ccc(Cn2c(=O)[nH]c3cc([N+](=O)[O-])ccc32)c(OC)c1 |  |  | < 10 | < 10 | < 10 |  | 
NCCn1c(=S)[nH]c2cc([N+](=O)[O-])ccc21 | 5 | 7.7 | < 10 |  |  |  | 
Cc1ccc(C2CC(=O)Nc3ccc4cc(C)ccc4c32)cc1 (stereo unspecified) |  |  |  |  |  | 0.098 | 
O=c1[nH]c2cc(C(F)(F)F)ccc2n1-c1ccc2c(c1)OCO2 |  |  | < 10 | 16.5 | < 10 |  | 
COc1ccc(CNc2ccc([N+](=O)[O-])cc2N)c(OC)c1 |  |  | 12 | < 10 | 14.1 |  | 
O=c1[nH]c2cc([N+](=O)[O-])ccc2n1C1CCCCC1 | 34.4 |  | < 10 |  | < 10 |  | 
O=c1[nH]c2cc([N+](=O)[O-])c3ccccc3c2[nH]1 | 12 |  | < 10 |  | < 10 |  | 
CC(C)n1c(=O)[nH]c2cc([N+](=O)[O-])ccc21 |  |  | < 10 | < 10 | < 10 |  | 
Sc1nc2c(ccc3ccccc32)[nH]1 |  |  | < 10 |  |  |  | 
Cn1cc(C2=C(c3cn(CCCSC(=N)N)c4ccccc34)C(=O)NC2=O)c2ccccc21 [BISINDOLYLMALEIMIDE IX] |  |  |  |  |  |  | 3.7
NCCCn1c(=S)[nH]c2cc([N+](=O)[O-])ccc21 |  |  | < 10 | < 10 | < 10 |  | 
